Laboratory results taken from publication PMC8799559 (Advances in Therapy, 2021).

Columns and labels:
[1] = Population pharmacokinetics; assay type: in vivo, human
How it was run: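 Plasma drug measured by validated LC-MS/MS; LLOQ 2.08 or 2.18 ng/mL. Intensive sampling on cycle 1 day 4 and cycle 2 day 1, pre-dose to 8 h post-dose, plus pre-dose samples on cycle 1 day 8 and cycle 2 day 10. Prior model built on 505 subjects from eight studies applied by nonlinear mixed-effects (FOCEI). Checked by diagnostic plots, VPCs and NPDE.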

[2] = tested on: 1L DLBCL; assay type: in vivo, human; conditions: all-comers and BCL-2-IHC-positive subpopulations, logistic regression
How it was run: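 Phase 2 1L DLBCL patients (n = 199) given 800 mg test compound on a 10/21-day schedule with R-CHOP. PET-CT complete response assessed at the end-of-treatment visit, 6–8 weeks from day 1 of the last cycle. Logistic regression (logit link) on nominal AUCss; α = 0.05 for the exposure coefficient. Covariates added by forward stepwise selection at α = 0.01.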

[3] = fixed at legacy model estimate ref 13, cited from earlier work
[4] = legacy model, 50 subjects receiving venetoclax + R ref 13; cited from earlier work
[5] = phase 3 MURANO study, R/R CLL ref 19; cited from earlier work
[6] = tested on: circulating lymphocyte counts; conditions: cited from earlier work
[7] = tested on: tumor size; conditions: cited from earlier work
[8] = food effect on relative bioavailability

CC1(C)CCC(CN2CCN(c3ccc(C(=O)NS(=O)(=O)c4ccc(NCC5CCOCC5)c([N+](=O)[O-])c4)c(Oc4cnc5[nH]ccc5c4)c3)CC2)=C(c2ccc(Cl)cc2)C1 [venetoclax]
half-life ([1]; human, plasma, oral): 25.2 h
θV2/F,GO27878 (study effect on V2/F) ([1]; multiplicative CAVALLI study effect relative to legacy model): 2.33
Association between venetoclax AUCss nominal and PET-CR rates [2]: No clear association
θCL/F, moderate CYP3A inhibitor ([3]; covariate effect on CL/F): 0.84
θCL/F, strong CYP3A inhibitor ([3]; covariate effect on CL/F): 0.18
θCL/F,OATP1B3 inhibitor ([3]; covariate effect on CL/F): 0.85
θV2/F, CLL/SLL/NHL ([3]; covariate effect on V2/F): 1.71
θV2/F,SEX=female ([3]; covariate effect on V2/F): 0.68
CL/F ([3]; final PopPK model): 447 L/day
Q/F ([3]; final PopPK model): 97.2 L/day
V2/F ([3]; final PopPK model): 118 L
V3/F ([3]; final PopPK model): 119 L
ka ([3]; first-order absorption rate constant): 3.72 day⁻¹
θF1,FOOD=fasting [3, 8]: 0.34
θF1,FOOD=fed [3, 8]: 1.23
θF1,FOOD=high fat [3, 8]: 1.43
θF1,FOOD=moderate fat [3, 8]: 1.31
Variability (CV) of CL/F ([3]; inter-individual variability): CV = 39.1%
Variability (CV) of F1 ([3]; inter-individual variability): CV = 31.2%
Variability (CV) of V2/F ([3]; inter-individual variability): CV = 45.3%
ω^2CL/F ([3]; inter-individual variance): 0.15
ω^2F1 ([3]; inter-individual variance): 0.10
ω^2V2/F ([3]; inter-individual variance): 0.21
σ^2add ([3]; residual variance, additive): 3.07 × 10^–7
σ^2prop ([3]; residual variance, proportional): 0.22
Increase of venetoclax CL/F by concomitant R administration [4]: 1.21 fold
Increase in CL/F for venetoclax when co-administered with R [5]: 7%
EC50 for circulating lymphocyte counts [6]: 0.00863 µg/mL
EC50 for tumor size [7]: 0.146 µg/mL
